Only some compounds are listed: those with a hit (about 3.4% of all), similar ones and a draw of the others.
CHRM1 PAM: potentiates human M1 receptor response to acetylcholine; 0.088% of 360,000 active; CHO-K1 hM1, Fluo-8 calcium fluorescence, ACh EC20; 0% = ACh EC20, 100% = maximal ACh; activation, % at 3 µM; in the data active means activation above about 19%, passing the limit was not always enough
Target sequence (P11229 whole entry, looked up): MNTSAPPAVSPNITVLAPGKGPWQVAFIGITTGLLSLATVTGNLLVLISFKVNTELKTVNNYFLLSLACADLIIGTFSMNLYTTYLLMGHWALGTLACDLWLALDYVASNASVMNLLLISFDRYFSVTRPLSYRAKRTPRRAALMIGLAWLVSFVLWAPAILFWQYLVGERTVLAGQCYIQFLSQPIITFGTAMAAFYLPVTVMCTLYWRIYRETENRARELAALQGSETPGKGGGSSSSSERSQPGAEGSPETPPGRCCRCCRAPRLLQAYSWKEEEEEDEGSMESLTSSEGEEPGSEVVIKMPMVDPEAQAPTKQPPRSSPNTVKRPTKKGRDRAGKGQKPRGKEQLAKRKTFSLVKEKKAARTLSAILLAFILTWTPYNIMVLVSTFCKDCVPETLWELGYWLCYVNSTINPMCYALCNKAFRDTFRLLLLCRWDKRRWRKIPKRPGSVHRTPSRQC
CHRM1 antagonist: blocks human M1 muscarinic receptor. CHO-K1 hM1, Fluo-8 calcium fluorescence, ACh EC80 antagonist. 1.3% of 360,000 active. inhibition, % at 3 µM. AID 588852;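 active means percent inhibition above its own plate's cutoff, namely the mean of that plate's compound wells plus 3 SD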;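 further: peak over basal fluorescence ratio during 140 s after agonist addition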
TAAR1 ag: agonists of human TAAR1 | Q96RJ0 | CHO RD-HGA16 TAAR1, Fluo-8 calcium fluorescence; vehicle wells 0%, saturating PEA agonist 100% | activation, % at 3 µM | 0.99% of 360,000 active | AID 624467;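 active means activation above the mean activation of all test compounds in the run plus 3 SD, cut at about 38% in these data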
Target sequence (Q96RJ0 whole entry, looked up): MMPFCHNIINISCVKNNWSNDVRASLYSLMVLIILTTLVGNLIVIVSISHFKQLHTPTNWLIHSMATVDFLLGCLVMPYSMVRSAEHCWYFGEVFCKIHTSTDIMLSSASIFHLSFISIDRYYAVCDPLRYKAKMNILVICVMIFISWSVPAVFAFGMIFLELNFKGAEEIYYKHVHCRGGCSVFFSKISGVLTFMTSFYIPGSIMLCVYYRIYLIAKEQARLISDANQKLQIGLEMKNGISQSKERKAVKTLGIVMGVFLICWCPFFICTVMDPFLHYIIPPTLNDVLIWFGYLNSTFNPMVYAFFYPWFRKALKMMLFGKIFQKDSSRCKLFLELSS
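Signal – calcium-sensitive Fluo-8 signal, excitation 470-495, emission 515-575 nm · System – RD-HGA16 (CHO) cells co-expressing Gα16 and hTAAR1 · Incubation – 17-24 h seeding, 75 min 37 °C dye, 30 min RT · Compound dosing – 3 µM single concentration · Repeats – no replicates (n 1)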
TAAR1 antagonist: human TAAR1 antagonism; inhibition, % at 3 µM; 1.5% of 360,000 active; CHO RD-HGA16 TAAR1, Fluo-8 calcium fluorescence, antagonist; AID 624466; Q96RJ0;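 active means inhibition above a per-plate cutoff, the mean inhibition of test compounds on that plate plus 3 SD, cut at about 49% in these data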
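Material: RD-HGA16 CHO cells with stable hTAAR1 and Gα16; Dosing: single nominal final test compound concentration of 3 µM; Schedule: seeding 17-24 h prior, 75-min 37 °C, 30-min RT dye loading; Detection: kinetic Fluo-8 calcium fluorescence measurement; Measure: % inhibition from peak post-agonist over basal fluorescence ratio; Benchmarks: vehicle and agonist controls.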
CHRM1 agonist: activates human CHRM1 receptor. P11229. CHO-K1 hM1, Fluo-8 calcium fluorescence, agonist mode; 0% DMSO, 100% acetylcholine EC100. activation, % at 3 µM. 0.33% of 360,000 active. AID 588814;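 active means activation above the run's mean compound activation plus 3 SD, cut at about 16% in these data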;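 further: peak over basal fluorescence ratio within a 140 s kinetic read after compound addition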
TAAR1 ag conf: human TAAR1 agonism, confirmed; shares compounds with TAAR1 ag; CHO RD-HGA16 TAAR1, Fluo-8 calcium fluorescence; scaled: DMSO 0%, maximal phenethylamine 100%; activation, % at 3 µM; 82% of 2,400 active;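 active means activation above a cutoff set at the run's mean compound activation plus 3 SD, cut at about 39% in these data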
Ga16 nonsel ag: nonselective agonist in parental cells, TAAR1 agonist counter-screen; shares compounds with TAAR1 ag; 50% of 2,400 active; activation, % at 3 µM; CHO-Ga16 parental, Fluo-8 calcium fluorescence; normalized to maximal ATP response, DMSO zero;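 active means activation above the run cutoff, the mean activation over all tested wells plus 3 SD, cut at about 12% in these data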
TAAR1 desens: TAAR1 response desensitization, agonist counter-screen. shares compounds with TAAR1 ag. CHO RD-HGA16 hTAAR1, Fluo-8 calcium, beta-PEA response inhibition. inhibition, % at 3 µM. 46% of 2,400 active. AID 651951;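 active means inhibition above the run cutoff, the mean inhibition of all test compounds plus 3 SD, cut at about 49% in these data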;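 further: beta-PEA stimulus applied at its EC80; loss of beta-PEA calcium signal after compound pretreatment read as receptor desensitization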
Ga16 nonsel ant: counter-screen for TAAR1 agonists: nonselective Ga16 antagonists | shares compounds with TAAR1 ag | CHO-Ga16 ATP-induced calcium, Fluo-8 fluorescence | inhibition, % at 3 µM | 39% of 2,400 active | AID 651952;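 active means inhibition above the plate's mean compound inhibition plus 3 SD, computed per plate, cut at about 22% in these data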
Of the large screens only hits and unclear results are named; the others gave an inactive call (follow-up assays come after a bar, where shown).

Cn1c(C(=O)NCCCN2CCCCCC2)cc2c(=O)n(C)c3ccccc3c21	none
CCOC(=O)C(C)(C)CC#CCN(CC#Cc1ccccc1)S(=O)(=O)c1ccc(C)cc1	none (no result: CHRM1 PAM, CHRM1 antagonist, CHRM1 agonist)
CCc1cc(C(=O)Cc2cnn(-c3ccccc3)c2)c(O)cc1O	TAAR1 ag 49, TAAR1 antagonist 63 | TAAR1 ag conf 50 | Ga16 nonsel ag 48 | TAAR1 desens 80 | Ga16 nonsel ant 52
CCN(CC)c1ccc(/C=C2/SC(=O)N(C(C)C)C2=O)o1	TAAR1 ag 72.7, TAAR1 antagonist 54.0 | TAAR1 ag conf 68.6 | Ga16 nonsel ag 72.9 | TAAR1 desens 63.8 | Ga16 nonsel ant 67.8
COc1ccccc1N1CCN(C(=O)Nc2ccc([N+](=O)[O-])cc2)CC1	none
CCCN1CN(CCc2ccccc2)CNC1=S	none (no result: TAAR1 ag, TAAR1 antagonist) | Ga16 nonsel ag inactive | Ga16 nonsel ant inactive
CCOC(=O)[C@]12CCCC=C1N(Cc1ccco1)C(=O)[C@H](CC(=O)NCc1ccccc1)C2	none (no result: CHRM1 PAM, CHRM1 antagonist, CHRM1 agonist)
O=C(COC(=O)/C=C/c1cccs1)Nc1ccc(Cl)cc1F	TAAR1 ag 59, TAAR1 antagonist 74 | TAAR1 ag conf inactive | Ga16 nonsel ag inactive | TAAR1 desens inactive | Ga16 nonsel ant inactive
CC(=O)c1ccc(NC(=O)C2C3C=CC(C3=C(c3ccccc3)c3ccccc3)C2C(=O)O)cc1 (stereo unspecified)	TAAR1 ag 75 | TAAR1 ag conf 102 | Ga16 nonsel ag 71 | TAAR1 desens inactive | Ga16 nonsel ant inactive
O=C(NCCC1CCCCN1S(=O)(=O)c1ccc(F)cc1)C(=O)NCCN1CCOCC1 (stereo unspecified)	none
CC(C)N1C(=O)S/C(=C\c2ccc(-c3ccc(Cl)c(C(=O)O)c3)o2)C1=O	none
COc1cccc(-c2nc(CS(=O)(=O)CC(=O)NCCc3ccccc3)c(C)o2)c1	TAAR1 ag 71 | TAAR1 ag conf 94 | Ga16 nonsel ag 21 | TAAR1 desens 67 | Ga16 nonsel ant inactive
Cc1ccc(NC(=O)N2CCc3ccccc3C2)c(C)c1	TAAR1 ag 92 | TAAR1 ag conf 66 | Ga16 nonsel ag inactive | TAAR1 desens inactive | Ga16 nonsel ant inactive
CCCCN1C(=O)/C(=C/C=C2\SCCN2C)SC1=S	TAAR1 ag 71 | TAAR1 ag conf 50 | Ga16 nonsel ag 34 | TAAR1 desens inactive | Ga16 nonsel ant 45
C[C@]12Cc3ccccc3C1CC1=N[C@@H](c3ccccn3)O[C@@]13C[C@@H]2C(=O)N3C1CCN(Cc2ccccc2)CC1 (stereo partly specified)	none (no result: CHRM1 PAM, CHRM1 antagonist, CHRM1 agonist)
CCCOc1ccc(C(=O)NNC(=S)NC(=O)c2ccccc2[N+](=O)[O-])cc1	TAAR1 ag 79 | TAAR1 ag conf inactive | Ga16 nonsel ag 28 | TAAR1 desens inactive | Ga16 nonsel ant 27
CCOC(=O)[C@]12CCC=C1N(Cc1ccc3c(c1)OCO3)C(=O)[C@H](CC(=O)NCCc1ccccc1OC)C2	TAAR1 ag 60 (no result: CHRM1 PAM, CHRM1 antagonist, CHRM1 agonist) | TAAR1 ag conf 91 | Ga16 nonsel ag inactive | TAAR1 desens 76 | Ga16 nonsel ant inactive
NC(CCc1ccccc1)c1csc(Nc2nncc3ccccc23)n1 (stereo unspecified)	none
Cc1[nH]nc2c1C(c1ccc(Br)cc1)N(c1ccccc1)C2=O (stereo unspecified)	none (no result: CHRM1 PAM, CHRM1 antagonist, CHRM1 agonist)
Clc1ccc2nc(N3CCNCC3)nc(-c3ccccc3)c2c1	TAAR1 ag 57 | TAAR1 ag conf 58 | Ga16 nonsel ag 29 | TAAR1 desens inactive | Ga16 nonsel ant inactive
CC(Oc1ccc(Cl)cc1)C(=O)NNC(=S)NC(=O)c1ccco1 (stereo unspecified)	TAAR1 ag 116, TAAR1 antagonist 49, CHRM1 agonist 51 | TAAR1 ag conf 79 | Ga16 nonsel ag 61 | TAAR1 desens inactive | Ga16 nonsel ant 40
c1ccc(N/N=C(\Cc2ncc[nH]2)c2ccccc2)cc1	none (no result: TAAR1 ag, TAAR1 antagonist) | Ga16 nonsel ag inactive | Ga16 nonsel ant inactive
COc1ccc(CCn2c(-c3ccccc3)nc3c(c(=O)c4ccccc4n3C)c2=O)cc1	none (no result: CHRM1 PAM, CHRM1 antagonist, CHRM1 agonist)
COc1ccccc1NC(=O)c1cc2c(s1)-c1ccccc1S(=O)(=O)C2	none
Nc1nc(SCC(=O)N2CCc3ccccc3C2)[nH]c(=O)c1-c1ccccc1	TAAR1 ag 92, TAAR1 antagonist 90 | TAAR1 ag conf 107 | Ga16 nonsel ag 22 | TAAR1 desens 95 | Ga16 nonsel ant inactive
C=CCCC1CN(Cc2ccc(OC)cc2)S(=O)(=O)c2c(cccc2Sc2ccc(OC)c(OC)c2)O1 (stereo unspecified)	none (no result: CHRM1 PAM, CHRM1 antagonist, CHRM1 agonist)
CCCCNC(=O)C1(C)CCCCN1C(=O)c1ccc2c(c1)CCO2 (stereo unspecified)	none
CCn1c(C)nc2cc(C(=O)NNC(=S)Nc3ccc(F)cc3)ccc21	none
CCCOc1ccc(C(=O)NNC(=S)NC(=O)c2cc(-c3ccccc3)nc3ccccc23)cc1	TAAR1 ag 55 | TAAR1 ag conf 83 | Ga16 nonsel ag 72 | TAAR1 desens 77 | Ga16 nonsel ant 74
COc1ccc(C(=O)NNC(=S)NC(=O)c2ccco2)cc1	TAAR1 ag 59 | TAAR1 ag conf 66 | Ga16 nonsel ag 39 | TAAR1 desens inactive | Ga16 nonsel ant inactive
COC(=O)c1cc(=O)nc(NN=C(C)C)s1	none (no result: CHRM1 PAM, CHRM1 antagonist, CHRM1 agonist)
O=C(NCC1CCCO1)C1CCN(S(=O)(=O)c2cc(Cl)ccc2Cl)CC1 (stereo unspecified)	none
CCN(C(=O)COc1cc(=O)n(CC)c2ccccc12)c1cccc(Cl)c1	none
CN1CCN(c2nc(-c3ccccc3)c3cc(Cl)ccc3n2)CC1	none
O=C(CNCCc1ccccc1)Nc1ccc(C(=O)N2CCCCC2)cc1	TAAR1 ag 46.2 | TAAR1 ag conf 68.7 | Ga16 nonsel ag inactive | TAAR1 desens inactive | Ga16 nonsel ant inactive
FC(F)(F)c1cc(CO[C@@H]2CCCN[C@@H]2c2ccccc2)cc(C(F)(F)F)c1	TAAR1 ag 70 | TAAR1 ag conf inactive | Ga16 nonsel ag 29 | TAAR1 desens inactive | Ga16 nonsel ant inactive
COC(=O)[C@]12C[C@H](CC(=O)N3CCN(C(=O)C4CC4)CC3)C(=O)N(CCC3=CCCCC3)C1=C[C@H](C(C)(C)C)O[C@@H]2C	none (no result: CHRM1 PAM, CHRM1 antagonist, CHRM1 agonist)
CCC(C)N(C(=O)Cn1c(Cl)nc2c1c(=O)n(C)c(=O)n2C)C1CCS(=O)(=O)C1 (stereo unspecified)	none
Nc1nc2c(ncn2[C@@H]2O[C@H](C(=O)NCCCc3ccccc3)[C@@H](O)[C@H]2O)c(=O)[nH]1	TAAR1 ag 56 (no result: CHRM1 PAM, CHRM1 antagonist, CHRM1 agonist) | TAAR1 ag conf 69 | Ga16 nonsel ag inactive | TAAR1 desens inactive | Ga16 nonsel ant inactive
O=C(c1cc(-c2ccccc2)on1)N(Cc1cccnc1)C(c1ccccn1)c1nc2ccccc2[nH]1 (stereo unspecified)	none
CC(C)Cn1c(SCC(=O)N2CCc3ccccc3C2)nc(O)cc1=O	none (no result: TAAR1 ag, TAAR1 antagonist) | Ga16 nonsel ag inactive | Ga16 nonsel ant inactive
COc1ccc(S(=O)(=O)N2CCC[C@H]2C(=O)N2CCC[C@H]2C(=O)N(C)Cc2ccccc2)cc1C	none (no result: CHRM1 PAM, CHRM1 antagonist, CHRM1 agonist)
C[C@H]1[C@H](c2ccccc2)Oc2cccc(NCCc3ccccc3)c2S(=O)(=O)N1Cc1cccc(F)c1	TAAR1 ag 61 (no result: CHRM1 PAM, CHRM1 antagonist, CHRM1 agonist) | TAAR1 ag conf 41 | Ga16 nonsel ag inactive | TAAR1 desens inactive | Ga16 nonsel ant inactive
CCOc1ccc(NS(=O)(=O)c2ccc(C(=O)N3CC(C)OC(C)C3)cc2)cc1 (stereo unspecified)	CHRM1 antagonist 34, TAAR1 ag 130, TAAR1 antagonist 79, CHRM1 agonist 55 | TAAR1 ag conf 119 | Ga16 nonsel ag 91 | TAAR1 desens 79 | Ga16 nonsel ant 40
